Test results as given in ChEMBL document CHEMBL1275272, “Synthesis, characterization and antimicrobial activity of some disubstituted 1,3,4-oxadiazoles carrying 2-(aryloxymethyl)phenyl moiety” (2010).
Values after ≈ are worked out from the molar mass of the structure shown.

Assays:
Type in all cases: functional
Aspergillus flavus = assay: Antifungal activity against Aspergillus flavus after 16 to 18 hrs by serial dilution method; conditions: for MIC: Aspergillus flavus
Method in brief: (§1)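 The test compound was dissolved in DMF and serially diluted. A standard drop of the prepared microbial culture was added to each dilution, and tubes were incubated at 37 °C for 16–18 h. MIC was taken as the highest dilution that stayed clear with no visible turbidity.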

Pseudomonas aeruginosa = assay: Antibacterial activity against Pseudomonas aeruginosa after 16 to 18 hrs by serial dilution method; conditions: for MIC: Pseudomonas aeruginosa; method in brief: as §1
Klebsiella pneumoniae = assay: Antibacterial activity against Klebsiella pneumoniae after 16 to 18 hrs by serial dilution method; conditions: for MIC: Klebsiella pneumoniae
Escherichia coli = assay: Antibacterial activity against Escherichia coli after 16 to 18 hrs by serial dilution method; conditions: for MIC: Escherichia coli; method in brief: as §1
Staphylococcus aureus = assay: Antibacterial activity against Staphylococcus aureus after 16 to 18 hrs by serial dilution method; conditions: for MIC: Staphylococcus aureus; method in brief: as §1
Aspergillus fumigatus = assay: Antifungal activity against Aspergillus fumigatus after 16 to 18 hrs by serial dilution method; conditions: for MIC: Aspergillus fumigatus
Talaromyces marneffei = assay: Antifungal activity against Penicillium marneffei after 16 to 18 hrs by serial dilution method; conditions: for MIC: Talaromyces marneffei; method in brief: as §1
[1] = system: Trichophyton mentagrophytes; assay: Antifungal activity against Trichophyton mentagrophytes after 16 to 18 hrs by serial dilution method; conditions: for MIC: Trichophyton mentagrophytes

SMILES	MIC (Aspergillus flavus) [mg/L]	MIC (Pseudomonas aeruginosa) [mg/L]	MIC (Klebsiella pneumoniae) [mg/L]	MIC (Escherichia coli) [mg/L]	MIC (Staphylococcus aureus) [mg/L]	MIC (Aspergillus fumigatus) [mg/L]	MIC (Talaromyces marneffei) [mg/L]	MIC [1] [mg/L]	inhibition zone (IZ) (Aspergillus flavus) [mm]	inhibition zone (IZ) (Pseudomonas aeruginosa) [mm]	inhibition zone (IZ) (Klebsiella pneumoniae) [mm]	inhibition zone (IZ) (Escherichia coli) [mm]	inhibition zone (IZ) (Staphylococcus aureus) [mm]	inhibition zone (IZ) (Aspergillus fumigatus) [mm]	inhibition zone (IZ) (Talaromyces marneffei) [mm]	inhibition zone (IZ) [1] [mm]
Cc1cccc(OCc2ccccc2-c2nnc(-c3cccc4ncccc34)o2)c1	25 (≈ 63.5 µM)	25 (≈ 63.5 µM)	25 (≈ 63.5 µM)	25 (≈ 63.5 µM)	25 (≈ 63.5 µM)	25 (≈ 63.5 µM)	25 (≈ 63.5 µM)	25 (≈ 63.5 µM)	<10	<10	<10	<10	<10	<10	<10	<10
Clc1ccc(OCc2ccccc2-c2nnc(-c3ccccc3)o2)cc1	25 (≈ 68.9 µM)	25 (≈ 68.9 µM)	25 (≈ 68.9 µM)	25 (≈ 68.9 µM)	25 (≈ 68.9 µM)	25 (≈ 68.9 µM)	25 (≈ 68.9 µM)	25 (≈ 68.9 µM)	<10	<10	<10	<10	<10	<10	<10	<10
COc1cc(-c2nnc(-c3ccccc3COc3cccc(C)c3)o2)cc(OC)c1OC	12.5 (≈ 28.9 µM)	6.25 (≈ 14.5 µM)	6.25 (≈ 14.5 µM)	6.25 (≈ 14.5 µM)	6.25 (≈ 14.5 µM)	6.25 (≈ 14.5 µM)	6.25 (≈ 14.5 µM)	12.5 (≈ 28.9 µM)	11	16	16	16	16	16	16	11
Cc1ccc(OCc2ccccc2-c2nnc(SCc3cccc(C)c3)o2)cc1	12.5 (≈ 31.1 µM)	12.5 (≈ 31.1 µM)	12.5 (≈ 31.1 µM)	12.5 (≈ 31.1 µM)	12.5 (≈ 31.1 µM)	12.5 (≈ 31.1 µM)	12.5 (≈ 31.1 µM)	12.5 (≈ 31.1 µM)	11	11	11	11	11	11	11	11
Cc1ccc(OCc2ccccc2-c2nn(CNc3cc(C)ccc3Cl)c(=S)o2)cc1	25 (≈ 55.3 µM)	25 (≈ 55.3 µM)	25 (≈ 55.3 µM)	25 (≈ 55.3 µM)	25 (≈ 55.3 µM)	25 (≈ 55.3 µM)	25 (≈ 55.3 µM)	25 (≈ 55.3 µM)	<10	<10	<10	<10	<10	<10	<10	<10
O=C(c1cc(Cl)ccc1NCn1nc(-c2ccccc2COc2ccc(Cl)cc2)oc1=S)C(F)(F)F	25 (≈ 45.1 µM)	25 (≈ 45.1 µM)	25 (≈ 45.1 µM)	25 (≈ 45.1 µM)	25 (≈ 45.1 µM)	25 (≈ 45.1 µM)	25 (≈ 45.1 µM)	25 (≈ 45.1 µM)	<10	<10	<10	<10	<10	<10	<10	<10
Cc1ccc(OCc2ccccc2-c2nnc(-c3cccc4ncccc34)o2)cc1	25 (≈ 63.5 µM)	25 (≈ 63.5 µM)	25 (≈ 63.5 µM)	25 (≈ 63.5 µM)	25 (≈ 63.5 µM)	25 (≈ 63.5 µM)	25 (≈ 63.5 µM)	25 (≈ 63.5 µM)	<10	<10	<10	<10	<10	<10	<10	<10
Cc1cc(C)cc(-c2nnc(-c3ccccc3COc3ccc(Cl)cc3)o2)c1	12.5 (≈ 32 µM)	12.5 (≈ 32 µM)	12.5 (≈ 32 µM)	12.5 (≈ 32 µM)	12.5 (≈ 32 µM)	12.5 (≈ 32 µM)	12.5 (≈ 32 µM)	12.5 (≈ 32 µM)	11	11	11	11	11	11	11	11
Cc1cccc(OCc2ccccc2-c2nnc(-c3ccccc3F)o2)c1	12.5 (≈ 34.7 µM)	6.25 (≈ 17.3 µM)	6.25 (≈ 17.3 µM)	6.25 (≈ 17.3 µM)	6.25 (≈ 17.3 µM)	12.5 (≈ 34.7 µM)	6.25 (≈ 17.3 µM)	6.25 (≈ 17.3 µM)	11	16	16	16	16	11	16	16

The next lines start with results.

MIC (Aspergillus flavus) [mg/L]	MIC (Pseudomonas aeruginosa) [mg/L]	MIC (Klebsiella pneumoniae) [mg/L]	MIC (Escherichia coli) [mg/L]	MIC (Staphylococcus aureus) [mg/L]	MIC (Aspergillus fumigatus) [mg/L]	MIC (Talaromyces marneffei) [mg/L]	MIC [1] [mg/L]	SMILES	inhibition zone (IZ) (Aspergillus flavus) [mm]	inhibition zone (IZ) (Pseudomonas aeruginosa) [mm]	inhibition zone (IZ) (Klebsiella pneumoniae) [mm]	inhibition zone (IZ) (Escherichia coli) [mm]	inhibition zone (IZ) (Staphylococcus aureus) [mm]	inhibition zone (IZ) (Aspergillus fumigatus) [mm]	inhibition zone (IZ) (Talaromyces marneffei) [mm]	inhibition zone (IZ) [1] [mm]
12.5 (≈ 27.3 µM)	6.25 (≈ 13.7 µM)	6.25 (≈ 13.7 µM)	6.25 (≈ 13.7 µM)	6.25 (≈ 13.7 µM)	6.25 (≈ 13.7 µM)	6.25 (≈ 13.7 µM)	12.5 (≈ 27.3 µM)	Cc1cccc(OCc2ccccc2-c2nnc(SCc3ccc(Cl)cc3Cl)o2)c1	11	16	16	16	16	16	16	11
12.5 (≈ 29.6 µM)	12.5 (≈ 29.6 µM)	12.5 (≈ 29.6 µM)	12.5 (≈ 29.6 µM)	12.5 (≈ 29.6 µM)	12.5 (≈ 29.6 µM)	12.5 (≈ 29.6 µM)	12.5 (≈ 29.6 µM)	Cc1cccc(CSc2nnc(-c3ccccc3COc3ccc(Cl)cc3)o2)c1	11	11	11	11	11	11	11	11
6.25 (≈ 14.5 µM)	6.25 (≈ 14.5 µM)	6.25 (≈ 14.5 µM)	6.25 (≈ 14.5 µM)	6.25 (≈ 14.5 µM)	6.25 (≈ 14.5 µM)	6.25 (≈ 14.5 µM)	6.25 (≈ 14.5 µM)	COc1cc(-c2nnc(-c3ccccc3COc3ccccc3C)o2)cc(OC)c1OC	16	16	16	16	16	16	16	16
12.5 (≈ 33.7 µM)	12.5 (≈ 33.7 µM)	12.5 (≈ 33.7 µM)	12.5 (≈ 33.7 µM)	12.5 (≈ 33.7 µM)	6.25 (≈ 16.9 µM)	12.5 (≈ 33.7 µM)	12.5 (≈ 33.7 µM)	Cc1cc(C)cc(-c2nnc(-c3ccccc3COc3ccccc3C)o2)c1	11	11	11	11	11	16	11	11
12.5 (≈ 31.1 µM)	12.5 (≈ 31.1 µM)	12.5 (≈ 31.1 µM)	12.5 (≈ 31.1 µM)	12.5 (≈ 31.1 µM)	6.25 (≈ 15.5 µM)	12.5 (≈ 31.1 µM)	12.5 (≈ 31.1 µM)	Cc1cccc(CSc2nnc(-c3ccccc3COc3ccccc3C)o2)c1	11	11	11	11	11	16	11	11
6.25 (≈ 13.7 µM)	6.25 (≈ 13.7 µM)	6.25 (≈ 13.7 µM)	6.25 (≈ 13.7 µM)	6.25 (≈ 13.7 µM)	6.25 (≈ 13.7 µM)	6.25 (≈ 13.7 µM)	6.25 (≈ 13.7 µM)	Cc1ccc(OCc2ccccc2-c2nnc(SCc3ccc(Cl)cc3Cl)o2)cc1	16	16	16	16	16	16	16	16
6.25 (≈ 13.3 µM)	6.25 (≈ 13.3 µM)	6.25 (≈ 13.3 µM)	6.25 (≈ 13.3 µM)	6.25 (≈ 13.3 µM)	6.25 (≈ 13.3 µM)	12.5 (≈ 26.5 µM)	12.5 (≈ 26.5 µM)	Cc1cccc(OCc2ccccc2-c2nn(CNc3cccc(C(F)(F)F)c3)c(=S)o2)c1	16	16	16	16	16	16	11	11
6.25 (≈ 12.7 µM)	6.25 (≈ 12.7 µM)	6.25 (≈ 12.7 µM)	6.25 (≈ 12.7 µM)	6.25 (≈ 12.7 µM)	6.25 (≈ 12.7 µM)	6.25 (≈ 12.7 µM)	6.25 (≈ 12.7 µM)	FC(F)(F)c1cccc(NCn2nc(-c3ccccc3COc3ccc(Cl)cc3)oc2=S)c1	16	16	16	16	16	16	16	16
